Source: PubChem (several laboratories)
Shown are actives, neighbours in structure and some others; about 4% of the full set was active somewhere.
KCNQ1 inh = blocks the human KCNQ1 potassium channel; P51787; CHO-K1 KCNQ1, FluxOR thallium flux fluorescence; hits give high values; B-score at 10 µM; 310,000 tested, 1.3% active; AID 2642;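 active = compounds whose thallium flux B-score, printed positive for inhibition, exceeds three library SD while starting fluorescence stays within three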;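 note: channel opened by potassium depolarization with thallium stimulus after 20 min compound exposure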
KCNK3 block = human KCNK3 channel inhibition, primary screen | CHO-KCNK3 thallium flux, FluxOR fluorescence; hits give low values | B-score at 10 µM | 340,000 tested, 0.84% active;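 active = B-score under library mean minus 4 SD, starting fluorescence ratio at most library mean plus 5 SD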;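 note: more negative B-score means stronger inhibition of thallium flux through KCNK3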
PHOSPHO1 inh = inhibitors of human PHOSPHO1 phosphatase | Q8TCT1 | recombinant PHOSPHO1, absorbance phosphatase assay | inhibition, % at 13.3 µM | 290,000 tested, 1.1% active | AID 1565; in the data active = inhibition above about 60%
Target sequence (Q8TCT1 whole entry, looked up): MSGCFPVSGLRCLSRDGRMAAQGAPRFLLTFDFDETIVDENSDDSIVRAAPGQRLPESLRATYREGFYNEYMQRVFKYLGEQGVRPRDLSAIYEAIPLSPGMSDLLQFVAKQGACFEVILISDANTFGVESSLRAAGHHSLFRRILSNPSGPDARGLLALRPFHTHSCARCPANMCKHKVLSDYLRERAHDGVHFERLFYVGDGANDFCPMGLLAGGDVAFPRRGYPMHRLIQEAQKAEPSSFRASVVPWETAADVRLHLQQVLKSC
KCNQ1 act = potentiates or activates the human KCNQ1 potassium channel | P51787 | CHO-K1 KCNQ1, thallium flux FluxOR fluorescence; hits give high values | B-score at 10 µM | 310,000 tested, 0.35% active;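 active = fluorescence ratio B-score, a plate-corrected score, at least three library SD, with initial intensity B-score within 5 SD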
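System: CHO-K1 cells stably expressing KCNQ1 / Medium: assay buffer for compound exposure, DMSO matched across wells / Reagent: thallium- and potassium-containing depolarizing buffer / Compound: one concentration, matched DMSO / Incubation: 20 min compound pretreatment at room temperature / Measured by: kinetic FluxOR fluorescence, 10 s baseline plus 110 s post-stimulus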
KCNK9 block = human KCNK9 channel inhibition; Q9NPC2; HEK293 KCNK9, FluxOR thallium flux fluorescence; hits give low values; B-score at 10 µM; 310,000 tested, 1.2% active; AID 488922;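 active = ratio B-score over 3 SD below the library mean, with starting fluorescence within 5 SD of its mean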;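 note: negative B-score means less thallium flux so channel inhibition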
hERG rescue = compounds protecting human hERG from proarrhythmic drug block. AID 1511. activation (rescue from dofetilide block), less the hit threshold, % at 10 µM. CHO-hERG, FluxOR thallium flux, dofetilide IC70 present. Q12809. 310,000 tested, 0.51% active;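 active = activation above the mean of controls blocked by dofetilide plus 5 SD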;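 note: thallium influx through hERG after potassium depolarization seen as dye fluorescence rise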
KCNK3 confirm = confirmation of human KCNK3 two-pore domain potassium channel inhibitors; shares compounds with KCNK3 block; CHO-KCNK3 thallium flux, FluxOR fluorescence; 0% buffer, 100% carvedilol maximal block; 2,400 tested, 99% active; ratio percent of control, % at 10 µM;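 active = ratio percent of control, averaged over triplicates, above buffer control mean plus 5 SD, cut at about 64% in these data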;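 note: ratio is the fluorescence rise from min to max over baseline after thallium stimulus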
KCNK3 uninduced = counter-screen for KCNK3 inhibitors: effect in non-induced cells; thallium flux ratio (lower = more inhibition) at 10 µM; shares compounds with KCNK3 block; AID 651747; non-induced KCNK3 parental cells, FluxOR thallium flux; hits give low values; 2,400 tested, 40% active;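 active = thallium flux ratio, averaged over three wells, more than 5 SD below the buffer control mean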;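 note: host cells are CHO cells without KCNK3 induction; ratio is peak minus trough fluorescence over baseline then normalized to buffer controls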
An asterisk follows results filed as active; i = inactive; · = not tested or not shown.

SMILES	KCNQ1 inh	KCNK3 block	PHOSPHO1 inh	KCNQ1 act	KCNK9 block	hERG rescue	KCNK3 confirm	KCNK3 uninduced
COc1ccc(-c2cc(OC)c3c(C)oc(C)c3c(=O)c2)cc1OC	i	-9*	7	i	i	-4	113*	0.15*
Cc1csc(SCC(=O)c2cc(C)n(Cc3cccs3)c2C)n1	i	-9.5*	91*	i	i	-7	133*	0.14*
COc1ccc(S(=O)(=O)N(CC(=O)NCC2CCCO2)C2CCCCC2)cc1OC (configuration not stated)	i	i	28	i	i	-8	·	·
Cc1ccc(-c2cc(C(=O)N/N=C\c3cnn(C)c3C)c3ccccc3n2)cc1C	i	-10*	3	i	i	-8	99*	0.15*
COc1cccc2cc(C(C)N(CCCN3CCOCC3)C(=S)Nc3ccc(C)cc3)oc12 (configuration not stated)	i	-9.5*	-8	i	i	-9	105*	i
CCCN1CCN(C(=O)Nc2cccc(C(F)(F)F)c2)CC1	i	-10*	37	i	i	-11	106*	i
CCN(C[C@H]1N[C@@](C)(C(=O)OC)[C@H]2C(=O)N(C)C(=O)[C@@H]12)S(=O)(=O)c1ccc(C(F)(F)F)cc1	·	i	·	·	·	·	·	·
N#CCC(=O)Nc1ccc(C(=O)OCC(=O)N=c2sccn2Cc2ccccc2Cl)cc1	i	-11*	·	i	i	-16	92*	i
COCC1CCN(Cc2cn[nH]c2-c2ccc(OC)c(F)c2)C1 (configuration not stated)	i	i	-12	i	i	-19	·	·
COC(=O)c1cc(NC(=O)c2ccccc2)c(=O)oc1/C=C/Nc1ccc(Oc2ccccc2)cc1	i	i	53	i	i	-11	·	·
CC1Cc2ccccc2N1S(=O)(=O)c1cccs1 (configuration not stated)	i	-9.4*	5	i	i	-15	124*	0.13*
COC(=O)c1c(-c2ccc(OC)cc2)sc2ccc(N3CCOCC3)cc12	·	i	·	·	·	·	·	·
COC(=O)C1CCN(S(=O)(=O)c2ccc(Br)s2)CC1	·	i	·	·	·	·	·	·
CCOc1ccc(S(=O)(=O)NCCC(=O)OCC(=O)Nc2cc(C)on2)cc1	i	i	33	i	i	-7	·	·
CC1CCN(CC(=O)N(C)c2c(N)n(Cc3ccccc3)c(=O)[nH]c2=O)CC1	·	i	·	·	·	·	·	·
Cc1ccc(NC(=S)N(C)C(c2ccccc2)c2ccccc2)cc1C	i	-9.1*	36	i	i	-8	134*	0.12*
COc1ccc2c(Cl)c(C(=O)N/N=C3\CCCC(=O)C3)sc2c1	i	i	28	i	i	-14	·	·
COc1ccc(NC2=C(C(C)=O)C(c3ccc(OC)cc3)C(C(C)=O)C(C)(O)C2)cc1 (configuration not stated)	i	-9.1*	24	i	i	-6	68*	i
O=C(COc1ccc(Cl)cc1)Nc1nc(-c2cccs2)cs1	i	-9.3*	19	i	i	-3	127*	0.15*
CN1CCN(C(=O)C2=C[C@@H](C3CCCCC3)C[C@@H](OCCCCO)O2)CC1	i	i	44	i	i	-6	·	·
O=c1c2ccccc2c(C=NCCCN2CCOCC2)c(O)n1Cc1ccccc1	i	i	26	i	i	-11	·	·
Cc1ccc(S(=O)(=O)N2CCOCC2)cc1NC(=O)CSc1nnnn1C1CCCC1	·	i	·	·	·	·	·	·
Cc1cc(N2C3CCC2CC(O)(c2ccc(F)cc2)C3)nc(-c2ccccc2)n1 (configuration not stated)	i	-10*	-14	i	i	-9	101*	0.15*
